Results from ChEMBL document CHEMBL1240416, “Synthesis, structure and DNA cleavage studies of coumarin analogues of tetrahydroisoquinoline and protoberberine alkaloids” (Eur J Med Chem, 2010).
Activity calls are given as the source filed them. The rule behind the calls is not given here.

Tests used:
Format in all cases: nucleic-acid assay
Nucleic Acid [1] = experiment: Induction of Aspergillus niger DNA cleavage after 2 hrs by agarose gel electrophoresis
In short: (§1)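 Genomic DNA was isolated from cultures grown at 37 °C (E. coli and S. aureus in nutrient broth for 24 h; A. niger in potato dextrose broth for 48 h). Extraction used Tris/EDTA/SDS lysis, phenol at 55 °C, chloroform:isoamyl alcohol and ethanol precipitation. DNA was incubated 2 h at 37 °C with compound from a 1 mg/mL DMF stock, then run on agarose in TAE at 50 V for about 30 min against marker and untreated-DNA lanes.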

Nucleic Acid [2] = experiment: Induction of Escherichia coli ATCC 35218 DNA cleavage after 2 hrs by agarose gel electrophoresis; in short: as §1
Nucleic Acid [3] = experiment: Induction of Staphylococcus aureus 6538 DNA cleavage after 2 hrs by agarose gel electrophoresis; in short: as §1

Row | SMILES | Activity (Nucleic Acid [1]) | Activity (Nucleic Acid [2]) | Activity (Nucleic Acid [3])
1 | COc1cc2c(cc1OC)C1Cc3c(c(=O)oc4c3ccc3ccccc34)CN1CC2 (stereo unspecified) | Active | inactive | Active
2 | COc1cc2c(cc1OC)C1Cc3c(c(=O)oc4cc(C)ccc34)CN1CC2 (stereo unspecified) | inactive | inactive | inactive
3 | Cc1ccc2oc(=O)c3c(c2c1)CC1c2ccccc2CCN1C3 (stereo unspecified) | inactive | inactive | inactive
4 | COc1cc2c(cc1OC)C(Cc1cc(=O)oc3ccc(C)cc13)NCC2 (stereo unspecified) | inactive | inactive | inactive
5 | COc1cc2c(cc1OC)C(Cc1cc(=O)oc3c1ccc1ccccc13)NCC2 (stereo unspecified) | Active | inactive | Active
6 | O=c1oc2c(ccc3ccccc32)c2c1CN1CCc3ccccc3C1C2 (stereo unspecified) | Active | inactive | Active
7 | O=c1cc(CC2NCCc3ccccc32)c2ccc3ccccc3c2o1 (stereo unspecified) | Active | inactive | Active
8 | Cc1ccc2c(CC3NCCc4ccccc43)cc(=O)oc2c1 (stereo unspecified) | inactive | inactive | inactive
9 | COc1cc2c(cc1OC)C(Cc1cc(=O)oc3cc(C)ccc13)NCC2 (stereo unspecified) | inactive | inactive | inactive
10 | COc1cc2c(cc1OC)C1Cc3c(c(=O)oc4ccc(C)cc34)CN1CC2 (stereo unspecified) | inactive | inactive | inactive
11 | Cc1ccc2oc(=O)cc(CC3NCCc4ccccc43)c2c1 (stereo unspecified) | inactive | inactive | inactive
12 | Cc1ccc2c3c(c(=O)oc2c1)CN1CCc2ccccc2C1C3 (stereo unspecified) | inactive | inactive | inactive
